ChEMBL document CHEMBL3272055, “2,3-Disubstituted 1,8-naphthyridines as potential diuretic agents. 2. 5,7-Dimethyl derivatives” (J Med Chem, 1977)

Experiments:
Rattus norvegicus [1] = assay: Diuretic activity in nonloaded rat assessed as urine volume at 15 mg/kg after 6 hrs relative to control; type: functional
Summary of the method: (§1)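 Nonloaded rats dosed at 2 or 15 mg/kg. Urine was collected cumulatively over 6 h and urine volume, Na+ and K+ (mequiv) measured. Values are means of eight rats, reported as drug versus control, with the Na+/K+ ratio derived from these.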

Rattus norvegicus [2] = assay: Diuretic activity in saline-loaded Wistar albino rat assessed as increase of saline-load excretion at 2 mg/kg, ip measured for 6 hrs relative to control; type: functional, Urine; details: route intraperitoneal
Summary of the method: (§2)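 Saline-loaded rats given compound ip, screened at 15 mg/kg, with actives retested at 2 mg/kg. Diuresis was read as urine volume output over 6 h by a modified Lipschitz method and expressed as % of the saline load excreted, as an increase over controls. A response under 21.8% above control was counted insignificant. Activity was also expressed relative to triamterene.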

Rattus norvegicus [3] = assay: Natriuretic activity in nonloaded rat assessed as increase in Na+ secretion at 15 mg/kg after 6 hrs relative to control; type: functional; summary of the method: as §1
Rattus norvegicus [4] = assay: Ratio of natriuretic activity in nonloaded rat assessed as increase in Na+ secretion at 15 mg/kg to kaliuretic activity in nonloaded rat assessed as increase in K+ secretion at 15 mg/kg; summary of the method: as §1
Rattus norvegicus [5] = assay: Toxicity in nonloaded rat assessed as kaluretic effect by measuring increase in K+ secretion at 15 mg/kg after 6 hrs relative to control; type: organism-based; parameters: dose 15 mg/kg; details: in vivo; summary of the method: as §1
Rattus norvegicus [6] = assay: Diuretic activity in saline-loaded Wistar albino rat assessed as increase of saline-load excretion at 15 mg/kg, ip measured for 6 hrs relative to control; type: functional, Urine; details: route intraperitoneal; summary of the method: as §2
Rattus norvegicus [7] = assay: Diuretic activity in saline-loaded Wistar albino rat assessed as increase of saline-load excretion at 15 mg/kg, ip measured for 6 hrs relative to triamterene; type: functional, Urine; details: route intraperitoneal; summary of the method: as §2
Rattus norvegicus [8] = assay: Diuretic activity in saline-loaded Wistar albino rat assessed as increase of saline-load excretion at 2 mg/kg, ip measured for 6 hrs relative to triamterene; type: functional, Urine; details: route intraperitoneal; summary of the method: as §2
Rattus norvegicus [9] = assay: Toxicity in nonloaded rat assessed as kaluretic effect by measuring increase in K+ secretion at 2 mg/kg after 6 hrs relative to control; type: organism-based; parameters: dose 2 mg/kg; details: in vivo; summary of the method: as §1
Rattus norvegicus [10] = assay: Diuretic activity in nonloaded rat assessed as urine volume at 2 mg/kg after 6 hrs relative to control; type: functional; summary of the method: as §1
Rattus norvegicus [11] = assay: Natriuretic activity in nonloaded rat assessed as increase in Na+ secretion at 2 mg/kg after 6 hrs relative to control; type: functional; summary of the method: as §1
Rattus norvegicus [12] = assay: Ratio of natriuretic activity in nonloaded rat assessed as increase in Na+ secretion at 2 mg/kg to kaliuretic activity in nonloaded rat assessed as increase in K+ secretion at 2 mg/kg; summary of the method: as §1

Row | Structure (SMILES) | Activity (Rattus norvegicus [1]) | Activity (Rattus norvegicus [2]) | Activity (Rattus norvegicus [3]) | Ratio (Rattus norvegicus [4]) | Activity (Rattus norvegicus [5]) | Activity (Rattus norvegicus [6]) | fold change (FC) (Rattus norvegicus [7]) | fold change (FC) (Rattus norvegicus [8]) | Activity (Rattus norvegicus [9]) | Activity (Rattus norvegicus [10]) | Activity (Rattus norvegicus [11]) | Ratio (Rattus norvegicus [12])
1 | Nc1nc(N)c2nc(-c3ccccc3)c(N)nc2n1 [TRIAMTERENE] | 4.9 mL | 34.5% | 0.804 milliequivalent | 5.84 | 0.136 milliequivalent | 57.8% |  |  |  |  |  | 
2 | Cl.NC(=O)c1cc2cccnc2nc1N.O | 5.3 mL | 62.9% | 0.765 milliequivalent | 4.75 | 0.161 milliequivalent | 67.5% | 1.41 | 3 |  |  |  | 
3 | CCCCNC(=O)c1cc2c(C)cc(C)nc2nc1N | 4.1 mL | 43.2% | 0.427 milliequivalent | 1.71 | 0.25 milliequivalent | 152.7% | 2.64 | 1.25 | 0.217 milliequivalent | 3.7 mL | 0.471 milliequivalent | 2.17
4 | COC(=O)c1cc2c(C)cc(C)nc2nc1N | 1.6 mL | <21.8% | 0.221 milliequivalent | 1.05 | 0.21 milliequivalent | 47.3% | 0.82 |  |  |  |  | 
5 | CCCNC(=O)c1cc2c(C)cc(C)nc2nc1N | 3.9 mL | <21.8% | 0.41 milliequivalent | 1.64 | 0.25 milliequivalent | 53.7% | 0.93 |  |  |  |  | 
6 | CCNC(=O)c1cc2c(C)cc(C)nc2nc1N | 3.7 mL | <21.8% | 0.495 milliequivalent | 1.64 | 0.301 milliequivalent | 47.7% | 0.83 |  |  |  |  | 
7 | CCCCCNC(=O)c1cc2c(C)cc(C)nc2nc1N | 2.9 mL | <21.8% | 0.39 milliequivalent | 1.48 | 0.263 milliequivalent | 23.4% | 0.4 |  |  |  |  | 
